The results in this text go back to ChEMBL document CHEMBL3632600, “Novel arylalkylamine compounds exhibits potent selective antiparasitic activity against Leishmania major” (Bioorg Med Chem Lett, 2015).

Assay [1] concerns Leishmania major. The assay is described as follows: Antileishmanial activity against promastigote stage of Leishmania major Friedlin clone V1 assessed as parasite survival after 72 hrs by luciferase reporter gene assay. The assay is classed as functional. The settings on record: Friedlin clone V1, 72 h, read-out: LD50 (the source's name). The procedure, abridged: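 Luciferase-expressing L. major Friedlin clone V1 promastigotes exposed to compound for 72 h; Amphotericin B served as positive control. Lethality is expressed as LD50.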
(In general: Reporter assays use an easily measured gene product as a stand-in for the process of interest.)

In assay [2] the test system is LLC-MK2. Description: Cytotoxicity against monkey LLC-MK2 cells after 96 hrs by Alamar Blue assay. The settings on record: Macaca mulatta, LLC-MK2, 96 h. It is filed as cell-based.
Assay [3] deals with Leishmania major. The assay is described as follows: Antileishmanial activity against promastigote stage of Leishmania major assessed as induction of intracellular reactive oxygen species generation at 3 uM preincubated for 24 hrs followed by H2DCFDA probe addition measured after 20 mins by fluorescence microplate reader analysis relative to vehicle-treated control. The assay is classed as functional. Summed up: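 L. major promastigotes exposed 24 h (3 µM for the single-concentration read). H2DCFDA then added and incubated a further 20 min at 37 °C; fluorescence read on a microplate reader and expressed relative to 1% DMSO vehicle. Medium-only also served as negative control; hydrogen peroxide 100 µM as positive control.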

For assay [4], the system named is Leishmania major. Description: Antileishmanial activity against amastigote stage of Leishmania major in starch-activated mouse intraperitoneal macrophages assessed as inhibition of intracellular parasite proliferation at 5 uM after 48 hrs by annexin-V 488/DAPI staining-based microplate confocal microscopic analysis relative to control. The assay is classed as functional. The procedure, abridged:
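Macrophages infected 24 h after plating with L. major metacyclic promastigotes at 10 parasites per cell, then treated 48 h at 5 µM. Fixed, stained with annexin-V 488 and DAPI; infected cells (5 or more amastigotes per macrophage) and amastigotes counted by high-content confocal imaging. Negative control 1% DMSO; positive control amphotericin B 25 µM.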

The nature of assay [5]: Cytotoxicity against mouse intraperitoneal macrophages after 48 hrs by Alamar Blue assay. It is filed as cell-based. Particulars: Peritoneal macrophage cell.
For assay [6], the system named is U2OS. The assay is described as follows: Cytotoxicity against human U2OS cells after 96 hrs by Alamar Blue assay. The assay is classed as cell-based.
The test system of assay [7] is RAW264.7. Description: Cytotoxicity against mouse Raw264.7 cells after 96 hrs by Alamar Blue assay. It is filed as cell-based. Particulars: RAW264.7, 96 h. Background: The colour change of resazurin is a common sign of viable cells or microbes.

As a reminder, the IC50 is the concentration at which inhibition is half-maximal. For orientation: inhibition means the percentage by which the read-out fell short of the control.

Take `CCOC(=O)c1cnc(NC2CCCCC2)c(N)c1`: in assay [1], the LC50 is above 10 µM.
On to `CCOC(=O)c1ccc(NC2CCCCC2)c(NCc2ccc([N+](=O)[O-])cc2)c1`, for which the LC50 in assay [1] was above 10 µM.
On to `CCOC(=O)c1ccc(N[C@H]2CC[C@H](N)CC2)c(N)c1`, for which the LC50 in assay [1] was above 10 µM.
The same measure, in the same setting: the same measure for `CCOC(=O)c1ccc(NC2CCCCC2)c(N(Cc2ccccc2)Cc2ccccc2)c1`: above 10 µM.
For `CCOC(=O)c1ccc(NC2CCCCC2)c(N)c1`, the half-maximal inhibitory concentration (IC50) in assay [2] was above 240 µM. Moreover, the LC50 in assay [1] stood at 28.8 µM.
In the case of `CCOC(=O)c1ccc(NC2CCCCC2)c(NCc2ccc(F)c(C#N)c2)c1`, the LC50 in assay [1] is above 10 µM.
For the compound `Nc1cc(C(=O)OCCN2CCOCC2)ccc1NC1CCCCC1`, the LC50 in assay [1] was above 10 µM.
Turning to `CCOC(=O)c1ccc(NC2CCCCC2)c(NCc2ccc(C#N)cc2)c1`, the LC50 in assay [1] is above 10 µM.
Same read-out and setting: as for `CCOC(=O)c1cc(NCc2ccncn2)c(NC2CCCCC2)cc1F`, the figure is 9.49 µM.
Same read-out and setting: as for `CCOC(=O)c1ccc(NC2CCCCC2)c([N+](=O)[O-])c1`, the figure is above 10 µM.
Consider `CCOC(=O)c1ccc(NC2CCCCC2)c(NCc2cc(F)cc(Br)c2)c1`, for which the LC50 in assay [1] is above 10 µM.
On the same count and under the same terms, the same measure for `CCOC(=O)c1ccc(NC23CC4CC(CC(C4)C2)C3)c(NCc2ccccc2)c1`: above 10 µM; for `CCOC(=O)c1ccc(NC2CCCCC2)c(NCc2ccc(OC)cc2)c1`: above 10 µM.
In the case of `CCOC(=O)c1ccc(NC2CCCCC2)c(NCc2cccc(OC)c2)c1`, in assay [1], the LC50 amounted to 4.98 µM.
Take `CCOC(=O)c1ccc(NC2CCOCC2)c(N)c1`: in assay [1], the LC50 is above 10 µM.
On the same count and under the same terms, the same measure for `CCOC(=O)c1ccc(NC2CCCCC2)c(NC(=O)OC)c1`: above 10 µM.
Same read-out and setting: as for `CCOC(=O)c1ccc(NC2CCC(C(C)(C)C)CC2)c(NCc2ccncn2)c1` (stereo not drawn), the figure is 4.92 µM.
`CCOC(=O)c1ccc(NC2CCCCC2)c(NCc2ccccc2)c1`: the “fold change (FC)” value in assay [3] came to 1.75. Further, the inhibition at 5 µM in assay [4] came out at 80%. Also, the LC50 in assay [1] turned out to be 3.34 µM. Also, the IC50 in assay [5], in assay [6] and in assay [7] was above 80 µM throughout.
Consider `CCOC(=O)c1ccc(NC2CCCCC2)c(NCc2cccc(Cl)c2)c1`, for which the LC50 in assay [1] was above 10 µM.
Consider `CCOC(=O)c1ccc(NC23CC4CC(CC(C4)C2)C3)c(NCc2ccncn2)c1`, for which the LC50 in assay [1] was above 10 µM.
On the same count and under the same terms, the same measure for `CCOC(=O)c1ccc(NC2CCC(C(C)(C)C)CC2)c(NCc2ccccc2)c1` (stereo not drawn): above 10 µM; for `CCCCCCCCCCOC(=O)c1cc(N)c(NC2CCCCC2)cc1F`: above 10 µM.
Regarding `O=C(O)c1ccc(NC2CCCCC2)c(NCc2ccccc2)c1`, the LC50 in assay [1] was above 10 µM.
In the case of `CCOC(=O)c1ccc(NC2CCCCC2)c(NCc2ccc(C(=O)OC)cc2)c1`, the LC50 in assay [1] is above 10 µM.
Turning to `CCOC(=O)c1ccc(NC2CCCCC2)c(NCc2cccc(F)c2)c1`, the LC50 in assay [1] was above 10 µM.
Turning to `CCOC(=O)c1cc(N)c(NC2CCCCC2)cc1F`, the LC50 in assay [1] was above 10 µM.
As to `CCOC(=O)c1ccc(NC2CCCCC2)c(NCc2ccccc2[N+](=O)[O-])c1`, in assay [1], the LC50 is above 10 µM.
